{
  "source": "ChEMBL document CHEMBL4422635",
  "about": "“Structure-Based Discovery of a Subtype-Selective Inhibitor Targeting a Transient Receptor Potential Vanilloid Channel” (J Med Chem, 2019)",
  "key": {"Mus musculus [1]": {"test_system": "Mus musculus", "experiment": "Antagonist activity at mouse TRPV2/LPAR1 expressed in LPA-stimulated HEK293T cells assessed as inhibition of 2-APB evoked currents at 1 uM dosed 3 mins after LPA stimulation by whole-cell patch clamp assay", "outline": "(§1)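 Whole-cell voltage clamp of transiently transfected HEK293T cells co-expressing GFP, recorded 36-96 h post-transfection. Hold -60 mV; pipettes 3-7 MΩ. Bath 165 mM NaCl, 10 mM HEPES pH 7.3; pipette 140 mM KCl, 10 mM HEPES pH 7.3. Room temperature (~25 °C). IC50 from Hill fits of I/I0, the current ratio after vs before inhibitor; mean ± SEM.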"}, "Mus musculus [2]": {"test_system": "Mus musculus", "experiment": "Antagonist activity at mouse TRPV2/LPAR1 expressed in LPA-stimulated HEK293T cells assessed as inhibition of 2-APB evoked currents at 10 uM dosed 3 mins after LPA stimulation by whole-cell patch clamp assay", "outline": "as §1"}, "[3]": {"target": "T1, Transient receptor potential cation channel subfamily V member 2 (Homo sapiens, UniProt Q9Y5S1)", "T1 sequence (Q9Y5S1 whole entry)": "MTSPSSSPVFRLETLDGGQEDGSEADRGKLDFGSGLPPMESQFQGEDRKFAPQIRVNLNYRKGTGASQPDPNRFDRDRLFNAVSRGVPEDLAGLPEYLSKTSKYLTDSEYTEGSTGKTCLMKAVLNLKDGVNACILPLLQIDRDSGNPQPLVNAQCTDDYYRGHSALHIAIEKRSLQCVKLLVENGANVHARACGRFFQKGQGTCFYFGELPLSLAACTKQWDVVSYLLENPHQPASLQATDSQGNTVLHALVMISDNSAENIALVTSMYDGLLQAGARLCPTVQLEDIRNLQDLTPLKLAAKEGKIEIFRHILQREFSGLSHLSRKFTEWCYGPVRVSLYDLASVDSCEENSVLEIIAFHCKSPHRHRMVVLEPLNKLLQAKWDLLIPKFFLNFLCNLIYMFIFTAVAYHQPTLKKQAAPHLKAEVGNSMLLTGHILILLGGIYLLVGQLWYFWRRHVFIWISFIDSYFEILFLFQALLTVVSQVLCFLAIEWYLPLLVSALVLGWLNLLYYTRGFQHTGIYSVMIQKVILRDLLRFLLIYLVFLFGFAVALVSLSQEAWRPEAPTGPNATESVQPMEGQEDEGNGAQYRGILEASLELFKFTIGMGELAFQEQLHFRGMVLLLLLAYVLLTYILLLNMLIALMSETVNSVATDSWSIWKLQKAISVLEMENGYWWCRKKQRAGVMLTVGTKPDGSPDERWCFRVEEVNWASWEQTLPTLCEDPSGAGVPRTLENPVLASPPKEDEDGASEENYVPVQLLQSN", "experiment": "Antagonist activity at TRPV2 (unknown origin)", "outline": "as §1"}, "[4]": {"target": "T2, Transient receptor potential cation channel subfamily V member 2 (Mus musculus) (UniProt Q9WTR1)", "T2 sequence (whole entry)": "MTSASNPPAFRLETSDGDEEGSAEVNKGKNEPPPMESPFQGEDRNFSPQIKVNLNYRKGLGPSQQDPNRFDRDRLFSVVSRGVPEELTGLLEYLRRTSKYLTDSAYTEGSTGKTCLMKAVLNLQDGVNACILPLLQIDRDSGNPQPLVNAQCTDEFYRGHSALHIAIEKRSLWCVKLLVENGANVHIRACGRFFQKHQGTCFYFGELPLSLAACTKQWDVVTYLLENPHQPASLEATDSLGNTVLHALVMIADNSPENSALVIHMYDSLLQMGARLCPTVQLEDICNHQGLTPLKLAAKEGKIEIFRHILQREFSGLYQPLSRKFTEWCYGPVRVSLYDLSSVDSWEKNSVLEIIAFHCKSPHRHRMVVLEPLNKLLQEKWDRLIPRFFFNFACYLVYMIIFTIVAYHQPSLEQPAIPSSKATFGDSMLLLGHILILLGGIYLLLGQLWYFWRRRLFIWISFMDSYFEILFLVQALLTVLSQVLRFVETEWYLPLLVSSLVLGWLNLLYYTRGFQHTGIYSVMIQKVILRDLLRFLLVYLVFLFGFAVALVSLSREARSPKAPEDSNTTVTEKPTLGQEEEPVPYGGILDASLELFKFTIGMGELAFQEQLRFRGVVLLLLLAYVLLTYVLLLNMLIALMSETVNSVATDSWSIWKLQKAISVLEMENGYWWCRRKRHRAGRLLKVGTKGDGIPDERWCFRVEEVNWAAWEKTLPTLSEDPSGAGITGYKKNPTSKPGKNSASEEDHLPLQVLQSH", "experiment": "Inhibition of mouse TRPV2 expressed in HEK293T cells assessed as inhibition of 2-APB evoked currents at 10 uM at -60 mV holding potential by whole-cell patch clamp assay", "assay_type": "cell-based", "outline": "as §1"}, "[5]": {"target": "T2, Transient receptor potential cation channel subfamily V member 2 (Mus musculus)", "experiment": "Antagonist activity at mouse TRPV2 expressed in HEK293T cells assessed as inhibition of 2-APB evoked currents at -60 mV holding potential by whole-cell patch clamp assay", "assay_type": "cell-based", "outline": "as §1"}},
  "note": "pIC50: −log10 of the molar value. Active and inactive are the calls of the source. The rule behind the calls is not given here.",
  "data": [
    {"smiles": "Cc1noc(-c2ccc(-c3ccc(CC(=O)O)cc3)cc2)c1NC(=O)O[C@H](C)c1ccccc1Cl", "values": [
      {"measurement": "inhibition", "setting": "Mus musculus [1]", "result": "Active"},
      {"measurement": "inhibition", "setting": "Mus musculus [2]", "result": "Active"}
    ]},
    {"smiles": "COc1ccc(/C=C/C(=O)Nc2ccccc2C(=O)O)cc1OC", "note": "[TRANILAST]", "values": [
      {"measurement": "pIC50", "setting": "[3]", "result": "< 5.00"}
    ]},
    {"smiles": "COc1ccc(-c2cc(C(F)(F)F)nc(SCCC(=O)NCc3ccco3)n2)cc1", "values": [
      {"measurement": "inhibition", "setting": "[4]", "result": "Active"},
      {"measurement": "inhibition", "setting": "[5]", "result": "Dose-dependent effect"}
    ]},
    {"smiles": "CN1CCN(c2cc(C(F)(F)F)nc(SCCC(=O)NCc3ccco3)n2)CC1", "values": [
      {"measurement": "inhibition", "setting": "[5]", "result": "Dose-dependent effect"}
    ]}
  ]
}
